Assay type in all cases: functional
Experiment [1] deals with Staphylococcus aureus. Briefly: Antimicrobial activity against methicillin-resistant Staphylococcus aureus USA300 assessed as reduction in bacterial growth incubated for 18 to 20 hrs at 37 degC by broth microdilution method. The essentials:
(§1)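 Modified CLSI broth microdilution. Bacterial suspension of about 1 × 10^5 CFU/mL in tryptic soy broth. Each agent was added in triplicate to the first row and serially diluted down the plate. Plates were incubated at 37 °C for 18-20 h. MIC was read as the lowest concentration with no visible growth.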
For orientation: Dilution methods test growth across graded concentrations, often in twofold steps.

For experiment [2], the system named is Staphylococcus aureus. Briefly: Antimicrobial activity against methicillin-resistant Staphylococcus aureus USA500 assessed as reduction in bacterial growth incubated for 18 to 20 hrs at 37 degC by broth microdilution method. The essentials: as §1
The subject of experiment [3] is Staphylococcus aureus. Briefly: Antimicrobial activity against methicillin-resistant Staphylococcus aureus USA700 assessed as reduction in bacterial growth incubated for 18 to 20 hrs at 37 degC by broth microdilution method. The essentials: as §1
The subject of experiment [4] is Staphylococcus aureus. Briefly: Antimicrobial activity against methicillin-sensitive Staphylococcus aureus NRS72 assessed as reduction in bacterial growth incubated for 18 to 20 hrs at 37 degC by broth microdilution method. The essentials: as §1
The subject of experiment [5] is Staphylococcus aureus. In words: Antimicrobial activity against methicillin-resistant Staphylococcus aureus USA200 assessed as reduction in bacterial growth incubated for 18 to 20 hrs at 37 degC by broth microdilution method. The method, boiled down:
as §1

Experiment [6] has as its system Staphylococcus aureus. In words: Antimicrobial activity against methicillin-resistant Staphylococcus aureus USA100 assessed as reduction in bacterial growth incubated for 18 to 20 hrs at 37 degC by broth microdilution method. The essentials:
as §1

Experiment [7] deals with Staphylococcus aureus. In words: Antimicrobial activity against vancomycin-intermediate-resistant Staphylococcus aureus NRS1 assessed as reduction in bacterial growth incubated for 18 to 20 hrs at 37 degC by broth microdilution method. The essentials:
as §1

For experiment [8], the system named is Staphylococcus aureus. Briefly: Antimicrobial activity against methicillin-resistant Staphylococcus aureus NRS119 assessed as reduction in bacterial growth incubated for 18 to 20 hrs at 37 degC by broth microdilution method. The method, boiled down:
as §1

Experiment [9] concerns Staphylococcus aureus. In words: Antimicrobial activity against vancomycin-resistant Staphylococcus aureus VRS2 assessed as reduction in bacterial growth incubated for 18 to 20 hrs at 37 degC by broth microdilution method. The essentials:
as §1

Values after ≈ are worked out from the molar mass of the structure shown.

What is called MIC is the lowest concentration that inhibits growth of the organism. Regarding `[C-]#[N+]c1ccccc1-c1ccccc1`, the MIC was greater than 128 µM in experiment [1]; greater than 128 µM in [2]; 16 µM (≈ 2.87 µg/mL) in experiment [3]; greater than 128 µM in experiment [4]; 16 µM (≈ 2.87 µg/mL) in experiment [5]; 16 µM (≈ 2.87 µg/mL) in experiment [6]. Further, the MIC in experiment [7] was 8 µM (≈ 1.43 µg/mL); in [8], greater than 128 µM; in [9], greater than 128 µM.

Turning to `[C-]#[N+]c1ccccc1/C=C(\CCC)c1ccccc1`, the MIC in [1] came to 32 µM (≈ 7.91 µg/mL); in [2], 16 µM (≈ 3.96 µg/mL); in experiment [3] it was 16 µM (≈ 3.96 µg/mL); in [4], 16 µM (≈ 3.96 µg/mL); in experiment [5] it was 16 µM (≈ 3.96 µg/mL); in [6] it was 16 µM (≈ 3.96 µg/mL). The MIC in experiment [7] came to 8 µM (≈ 1.98 µg/mL); in experiment [8], 32 µM (≈ 7.91 µg/mL); in experiment [9], 32 µM (≈ 7.91 µg/mL).

For the compound `[C-]#[N+]c1ccccc1/C=C(\CCCC)c1ccccc1`, the MIC in experiment [1] was greater than 128 µM; in experiment [2], 32 µM (≈ 8.36 µg/mL); in experiment [3], 16 µM (≈ 4.18 µg/mL); in [4] it was 32 µM (≈ 8.36 µg/mL); in [5], 32 µM (≈ 8.36 µg/mL); in [6], 32 µM (≈ 8.36 µg/mL). The MIC in experiment [7] was 16 µM (≈ 4.18 µg/mL); in [8] it was greater than 128 µM; in experiment [9] it was 64 µM (≈ 16.7 µg/mL).

As to `[C-]#[N+]c1ccccc1C=C(c1ccccc1)c1ccccc1`, the MIC is 16 µM (≈ 4.5 µg/mL) in [1]; 8 µM (≈ 2.25 µg/mL) in experiment [2]; 4 µM (≈ 1.13 µg/mL) in experiment [3]; 8 µM (≈ 2.25 µg/mL) in experiment [4]; 8 µM (≈ 2.25 µg/mL) in experiment [5]; 8 µM (≈ 2.25 µg/mL) in experiment [6]. For the same compound, the MIC in experiment [7] was 4 µM (≈ 1.13 µg/mL); in [8], 16 µM (≈ 4.5 µg/mL); in experiment [9], 16 µM (≈ 4.5 µg/mL).

Turning to `[C-]#[N+]c1ccccc1/C=C(\CC)c1ccc(F)cc1`, the MIC came to 32 µM (≈ 8.04 µg/mL) in experiment [1]; 16 µM (≈ 4.02 µg/mL) in experiment [2]; 8 µM (≈ 2.01 µg/mL) in experiment [3]; 8 µM (≈ 2.01 µg/mL) in experiment [4]; 16 µM (≈ 4.02 µg/mL) in experiment [5]; 16 µM (≈ 4.02 µg/mL) in [6]. Moreover, the values for the MIC in [7], in experiment [8] and in experiment [9] were 8 µM (≈ 2.01 µg/mL), 64 µM (≈ 16.1 µg/mL) and 32 µM (≈ 8.04 µg/mL), respectively.

Take `[C-]#[N+]c1ccccc1/C=C(\CC)c1ccc(C(F)(F)F)cc1`: the MIC stood at 32 µM (≈ 9.64 µg/mL) in [1]; 8 µM (≈ 2.41 µg/mL) in experiment [4]; 8 µM (≈ 2.41 µg/mL) in experiment [7]; 64 µM (≈ 19.3 µg/mL) in experiment [8]; 16 µM (≈ 4.82 µg/mL) in experiment [9].

Take `[C-]#[N+]c1ccccc1/C=C/c1ccc(CCCC)cc1`: the MIC in experiment [1], in [2], in [4], in experiment [5], in [8] and in experiment [9] was greater than 128 µM in each case.

In the case of `[C-]#[N+]c1ccccc1C=C1CCCCC1`, the MIC is greater than 128 µM in experiment [1]; greater than 128 µM in experiment [2]; 16 µM (≈ 3.16 µg/mL) in experiment [3]; 8 µM (≈ 1.58 µg/mL) in experiment [4]; 64 µM (≈ 12.6 µg/mL) in [5]; 16 µM (≈ 3.16 µg/mL) in [6]. For the same compound, the MIC in [7] was 4 µM (≈ 0.789 µg/mL); in [8], greater than 128 µM; in experiment [9], greater than 128 µM.

Regarding `[C-]#[N+]c1cccc(/C=C/c2ccccn2)c1`, the MIC was 32 µM (≈ 6.6 µg/mL) in experiment [1]; 64 µM (≈ 13.2 µg/mL) in [2]; 64 µM (≈ 13.2 µg/mL) in experiment [3]; 64 µM (≈ 13.2 µg/mL) in experiment [4]; 64 µM (≈ 13.2 µg/mL) in experiment [5]; 32 µM (≈ 6.6 µg/mL) in [6]. The MIC in experiment [7], in experiment [8] and in [9] was 128 µM (≈ 26.4 µg/mL) throughout.

Consider `[C-]#[N+]c1ccc(/C=C/c2ccccn2)cc1`, for which the MIC stood at 32 µM (≈ 6.6 µg/mL) in experiment [1]; 64 µM (≈ 13.2 µg/mL) in experiment [2]; 128 µM (≈ 26.4 µg/mL) in [3]; 64 µM (≈ 13.2 µg/mL) in [4]; 128 µM (≈ 26.4 µg/mL) in [5]; 128 µM (≈ 26.4 µg/mL) in experiment [6]. Moreover, the MIC was 64 µM (≈ 13.2 µg/mL) in experiment [7], 128 µM (≈ 26.4 µg/mL) in experiment [8] and 64 µM (≈ 13.2 µg/mL) in experiment [9].

Consider `[C-]#[N+]c1cccc(/C=C/c2cccnc2)c1`, for which the MIC in [1] was determined as 32 µM (≈ 6.6 µg/mL); in experiment [2] it was 64 µM (≈ 13.2 µg/mL); in [3], 64 µM (≈ 13.2 µg/mL); in [4] it was 64 µM (≈ 13.2 µg/mL); in experiment [5], 64 µM (≈ 13.2 µg/mL); in [6], 32 µM (≈ 6.6 µg/mL). The MIC in experiment [7], in experiment [8] and in experiment [9] was 64 µM (≈ 13.2 µg/mL) in each case.

With `[C-]#[N+]c1ccccc1/C=C/c1ccncc1`, the MIC in [1] stood at 32 µM (≈ 6.6 µg/mL); in [2], 32 µM (≈ 6.6 µg/mL); in experiment [3], 32 µM (≈ 6.6 µg/mL); in experiment [4], 64 µM (≈ 13.2 µg/mL); in experiment [5], 32 µM (≈ 6.6 µg/mL); in [6] it was 32 µM (≈ 6.6 µg/mL). The MIC in [7], in experiment [8] and in experiment [9] was 64 µM (≈ 13.2 µg/mL) each time.

As for `[C-]#[N+]c1cccc(/C=C/c2ccncc2)c1`, the MIC was found to be 32 µM (≈ 6.6 µg/mL) in experiment [1]; 64 µM (≈ 13.2 µg/mL) in experiment [2]; 64 µM (≈ 13.2 µg/mL) in experiment [3]; 64 µM (≈ 13.2 µg/mL) in [4]; 64 µM (≈ 13.2 µg/mL) in [5]; 32 µM (≈ 6.6 µg/mL) in [6]. The MIC in experiment [7] turned out to be 32 µM (≈ 6.6 µg/mL); in experiment [8], 32 µM (≈ 6.6 µg/mL); in experiment [9], 64 µM (≈ 13.2 µg/mL).

As to `N#Cc1ccccc1/C=C/c1ccccc1`, the MIC in experiment [1], in experiment [2], in experiment [3], in experiment [4], in experiment [5] and in [6] was greater than 128 µM each time. Also, the MIC in experiment [7], in experiment [8] and in experiment [9] was greater than 128 µM in each case.

As to `[C-]#[N+]c1ccc(C)cc1-c1ccc(C(C)(C)C)cc1`, the MIC in experiment [1] was greater than 128 µM; in experiment [2] it was greater than 128 µM; in experiment [3], 16 µM (≈ 3.99 µg/mL); in [4], greater than 128 µM; in [5], 16 µM (≈ 3.99 µg/mL); in [6] it was 16 µM (≈ 3.99 µg/mL). In addition, the MIC in experiment [7] is 4 µM (≈ 0.997 µg/mL); in experiment [8], 64 µM (≈ 16 µg/mL); in [9], greater than 128 µM.

For `[C-]#[N+]c1ccc(C)cc1-c1ccc(C(F)(F)F)cc1`, the MIC in experiment [1], in [2], in experiment [3], in experiment [4], in [5] and in experiment [6] was greater than 128 µM in each case. In addition, the MIC in experiment [7], in [8] and in experiment [9] was greater than 128 µM throughout.

For `Nc1ccccc1CCc1ccccc1`, the MIC is greater than 128 µM in [1]; greater than 64 µM in [2]; greater than 64 µM in [3]; greater than 128 µM in experiment [4]; 32 µM (≈ 6.31 µg/mL) in experiment [5]; greater than 128 µM in experiment [6]. Besides, the MIC in experiment [7] is 8 µM (≈ 1.58 µg/mL); in [8] it was greater than 128 µM; in [9] it was greater than 64 µM.

As for `[C-]#[N+]c1ccccc1CCc1ccccc1`, the MIC in experiment [1] amounted to 4 µM (≈ 0.829 µg/mL); in [2], 128 µM (≈ 26.5 µg/mL); in experiment [3] it was 32 µM (≈ 6.63 µg/mL); in experiment [4], 64 µM (≈ 13.3 µg/mL); in experiment [5], 16 µM (≈ 3.32 µg/mL); in experiment [6], 4 µM (≈ 0.829 µg/mL). For the same compound, the results for the MIC in [7], in [8] and in experiment [9] were 2 µM (≈ 0.415 µg/mL), 2 µM (≈ 0.415 µg/mL) and 64 µM (≈ 13.3 µg/mL), respectively.

Consider `CN[C@H](CC(C)C)C(=O)N[C@H]1C(=O)N[C@@H](CC(N)=O)C(=O)N[C@H]2C(=O)N[C@H]3C(=O)N[C@H](C(=O)N[C@H](C(=O)O)c4cc(O)cc(O)c4-c4cc3ccc4O)[C@H](O)c3ccc(c(Cl)c3)Oc3cc2cc(c3O[C@@H]2O[C@H](CO)[C@@H](O)[C@H](O)[C@H]2O[C@H]2C[C@](C)(N)[C@H](O)[C@H](C)O2)Oc2ccc(cc2Cl)[C@H]1O` [VANCOMYCIN], for which the MIC in [2] is 4 µM (≈ 5.8 µg/mL); in [4], less than 1 µM; in experiment [6], 2 µM (≈ 2.9 µg/mL); in experiment [7], 8 µM (≈ 11.6 µg/mL); in experiment [9] it was 128 µM (≈ 186 µg/mL).

For the origin of these results see ChEMBL document CHEMBL3611989, “Discovery and characterization of aryl isonitriles as a new class of compounds versus methicillin- and vancomycin-resistant Staphylococcus aureus” (Eur J Med Chem, 2015).
